Assay results as given in article PMC3969268 (Journal of medicinal chemistry, 2012).

Experiments:
[1] = molecular target: EcFtsZ-bound BoGTPγS (GTP binding pocket) (Escherichia coli, UniProt P0A9A6); experiment: BoGTPγS fluorescence anisotropy competition assay, EcFtsZ; parameters: species or system E. coli; settings: 1 μM BoGTPγS, 5 μM FtsZ, competitor 0 to 40 μM
Summary of the method: (§1)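 Competition anisotropy assay: 1 μM BODIPY-GTPγS with 0 or 5 μM FtsZ, plus test compound or unlabeled GTP (0–40 μM), in 50 mM Tris·HCl pH 7.4, 50 mM KCl, 2 mM magnesium acetate. After 5 min at 25 °C, probe anisotropy was read (ex 488/em 510 nm, 4 nm bandwidths), compared with FtsZ-free probe. Triplicates averaged.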

[2] = molecular target: SaFtsZ-bound BoGTPγS (GTP binding pocket) (Staphylococcus aureus, UniProt P0A031); experiment: BoGTPγS fluorescence anisotropy competition assay, SaFtsZ; settings: 1 μM BoGTPγS, 5 μM FtsZ, competitor 0 to 40 μM
Summary of the method: as §1

[3] = molecular target: EfFtsZ-bound BoGTPγS (GTP binding pocket) (Enterococcus faecalis, UniProt O08439); experiment: BoGTPγS fluorescence anisotropy competition assay, EfFtsZ; parameters: species or system E. faecalis; settings: 1 μM BoGTPγS, 5 μM FtsZ, competitor 0 to 40 μM
EcFtsZ [4] = molecular target: T1, EcFtsZ (Escherichia coli, UniProt P0A9A6); settings: previously reported; cited from earlier work
T1 sequence (P0A9A6 whole entry): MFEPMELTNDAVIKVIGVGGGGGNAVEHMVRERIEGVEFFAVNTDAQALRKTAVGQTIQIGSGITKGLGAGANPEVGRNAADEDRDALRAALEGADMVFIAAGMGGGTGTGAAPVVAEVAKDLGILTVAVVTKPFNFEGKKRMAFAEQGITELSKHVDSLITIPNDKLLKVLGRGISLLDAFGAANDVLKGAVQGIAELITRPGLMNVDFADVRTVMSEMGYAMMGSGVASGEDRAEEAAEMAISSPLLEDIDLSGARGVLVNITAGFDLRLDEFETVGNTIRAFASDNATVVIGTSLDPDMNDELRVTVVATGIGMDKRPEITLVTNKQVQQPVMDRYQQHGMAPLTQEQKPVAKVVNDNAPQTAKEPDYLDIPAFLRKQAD

EcFtsZ [5] = molecular target: T1, EcFtsZ; experiment: FtsZ polymerization light-scattering; format: biochemical, E. coli
SaFtsZ [6] = molecular target: T2, SaFtsZ (Staphylococcus aureus, UniProt P0A031); experiment: FtsZ polymerization light-scattering; format: biochemical, S. aureus; settings: for extent of stimulation of FtsZ polymerization (A340): 40 μg/mL compound or comparator drug
T2 sequence (P0A031 1-390): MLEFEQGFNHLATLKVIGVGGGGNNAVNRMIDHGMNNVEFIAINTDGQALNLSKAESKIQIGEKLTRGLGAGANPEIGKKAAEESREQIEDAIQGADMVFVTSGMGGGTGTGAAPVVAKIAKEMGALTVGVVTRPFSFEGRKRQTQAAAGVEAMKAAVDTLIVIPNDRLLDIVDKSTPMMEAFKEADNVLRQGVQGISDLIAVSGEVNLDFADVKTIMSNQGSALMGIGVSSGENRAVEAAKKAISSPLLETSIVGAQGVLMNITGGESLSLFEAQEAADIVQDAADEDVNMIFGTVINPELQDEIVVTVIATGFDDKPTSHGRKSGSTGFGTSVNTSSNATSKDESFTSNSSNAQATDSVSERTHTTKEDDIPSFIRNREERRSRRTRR

I228R mutant SaFtsZ [7] = molecular target: T3, I228R mutant SaFtsZ (Staphylococcus aureus, UniProt P0A031, I228R); experiment: Fluorescence anisotropy binding affinity, I228R mutant SaFtsZ; parameters: species or system S. aureus; settings: ratio of Kd values
S. aureus 8325-4 (MSSA) [8] = format: cell-based; settings: after 12 incubation cycles
I228R mutant SaFtsZ [9] = molecular target: T3, I228R mutant SaFtsZ; experiment: FtsZ polymerization light-scattering; format: biochemical, S. aureus
S. aureus [10] = experiment: Emergence of resistance, large inoculum approach; format: cell-based; settings: ~3 × 10^9 CFU/mL S. aureus on TSA plates with agent at 4- to 32-fold MIC; 24 h
E185A mutant SaFtsZ [11] = molecular target: T4, E185A mutant SaFtsZ (Staphylococcus aureus, UniProt P0A031, E185A); experiment: FtsZ polymerization light-scattering; format: biochemical, S. aureus
[12] = molecular target: E. faecalis FtsZ (EfFtsZ) (Enterococcus faecalis, UniProt O08439); experiment: Fluorescence anisotropy determination of compound-FtsZ binding affinity, EfFtsZ; settings: for binding to FtsZ (qualitative; Kd not quantifiable): EfFtsZ
S. aureus 8325-4 (MSSA) [13] = experiment: Time-kill assay; format: cell-based; settings: for reduction of bacterial number (CFUs): 8 × MIC (8 μg/mL)
Summary of the method: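 Exponential-phase S. aureus 8325-4 was diluted in cation-adjusted Mueller-Hinton broth to 10^5–10^6 CFU/mL, with DMSO as vehicle control. Cultures were shaken at 37 °C and sampled at 0, 2, 4 and 6 h. Samples were plated on tryptic soy agar, centrifuged and resuspended when undiluted to avoid carry-over. Colonies were counted after 24 h at 37 °C.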

E185A mutant SaFtsZ [14] = molecular target: T4, E185A mutant SaFtsZ; experiment: Fluorescence anisotropy binding affinity, E185A mutant SaFtsZ; parameters: species or system S. aureus; settings: ratio of Kd values
EcFtsZ [15] = molecular target: T1, EcFtsZ; experiment: Transmission electron microscopy of compound-induced FtsZ polymers, EcFtsZ; format: biochemical, E. coli; settings: 20 μg/mL
G196A mutant SaFtsZ = G196A mutant SaFtsZ (Staphylococcus aureus, UniProt P0A031, G196A); experiment: FtsZ polymerization light-scattering; format: biochemical, S. aureus; settings: G196A mutant (not shown)
[16] = molecular target: MAP-rich porcine β-tubulin (70% β-tubulin, 30% MAPs) (Sus scrofa, UniProt P02554); experiment: Tubulin polymerization light-scattering; format: biochemical; settings: 2 mg/mL porcine β-tubulin, 1 mM GTP, 37 °C
Sequence of MAP-rich porcine β-tubulin (70% β-tubulin, 30% MAPs) (P02554 whole entry): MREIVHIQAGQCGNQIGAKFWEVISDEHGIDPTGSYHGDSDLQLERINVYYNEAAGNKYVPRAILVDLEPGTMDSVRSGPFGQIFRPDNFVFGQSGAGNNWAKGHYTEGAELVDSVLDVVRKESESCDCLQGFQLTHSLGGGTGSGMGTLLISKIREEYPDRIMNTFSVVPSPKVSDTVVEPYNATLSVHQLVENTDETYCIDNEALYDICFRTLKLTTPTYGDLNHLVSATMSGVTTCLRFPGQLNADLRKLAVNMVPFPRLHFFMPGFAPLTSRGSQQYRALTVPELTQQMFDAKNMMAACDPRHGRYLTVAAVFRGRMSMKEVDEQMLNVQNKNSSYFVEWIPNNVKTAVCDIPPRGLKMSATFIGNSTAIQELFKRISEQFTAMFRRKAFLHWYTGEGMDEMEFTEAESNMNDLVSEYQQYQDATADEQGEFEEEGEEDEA
Sequence of MAP-rich porcine β-tubulin (70% β-tubulin, 30% MAPs) (P02550 whole entry partner): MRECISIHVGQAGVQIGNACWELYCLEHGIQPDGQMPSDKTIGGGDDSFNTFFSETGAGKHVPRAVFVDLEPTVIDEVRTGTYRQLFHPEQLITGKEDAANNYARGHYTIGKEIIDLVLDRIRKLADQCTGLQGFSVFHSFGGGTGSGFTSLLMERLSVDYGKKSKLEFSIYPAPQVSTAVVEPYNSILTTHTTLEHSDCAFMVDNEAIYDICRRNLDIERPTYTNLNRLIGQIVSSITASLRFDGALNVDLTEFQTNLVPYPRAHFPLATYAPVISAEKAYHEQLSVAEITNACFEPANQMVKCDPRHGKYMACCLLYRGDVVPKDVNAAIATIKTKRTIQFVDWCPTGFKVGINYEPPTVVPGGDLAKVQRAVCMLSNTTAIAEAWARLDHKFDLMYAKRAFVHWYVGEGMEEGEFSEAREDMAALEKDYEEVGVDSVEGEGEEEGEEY

EfFtsZ = EfFtsZ (Enterococcus faecalis, UniProt O08439); experiment: FtsZ polymerization light-scattering; format: biochemical, E. faecalis; settings: compound 0 to 40 μg/mL, 10 μM protein, 1 mM GTP, 25 °C
SaFtsZ [17] = molecular target: T2, SaFtsZ; experiment: Transmission electron microscopy of compound-induced FtsZ polymers, SaFtsZ; format: biochemical; settings: 20 μg/mL
[18] = molecular target: S. aureus FtsZ (SaFtsZ), wild-type (Staphylococcus aureus, UniProt P0A031); format: binding
E. coli FtsZ (EcFtsZ) = E. coli FtsZ (EcFtsZ) (Escherichia coli, UniProt P0A9A6); experiment: Fluorescence anisotropy determination of compound-FtsZ binding affinity, EcFtsZ
Sequence of E. coli FtsZ (EcFtsZ) (P0A9A6 whole entry): as the sequence (P0A9A6 whole entry) above

S. aureus [19] = settings: known from literature; cited from earlier work
[20] = system: E. faecalis ATCC 51575 (VRE); experiment: MIC broth microdilution, E. faecalis ATCC 51575; format: cell-based; settings: CAMH broth, 24 h, 37 °C
S. aureus Mu3 (MRSA) = experiment: MIC broth microdilution, S. aureus Mu3; format: cell-based; settings: S. aureus Mu3 (MRSA, hetero-GISA); CAMH broth + 2% NaCl, 24 h, 37 °C
S. aureus 8325-4 (MSSA) [21] = experiment: MIC broth microdilution, S. aureus 8325-4; format: cell-based; settings: S. aureus 8325-4 (MSSA); CAMH broth, 24 h, 37 °C; ≥90% growth inhibition
[22] = system: E. faecalis ATCC 19433 (VSE); experiment: MIC broth microdilution, E. faecalis ATCC 19433; format: cell-based; settings: CAMH broth, 24 h, 37 °C
[23] = system: S. aureus ATCC 33591 (MRSA); experiment: MIC broth microdilution, S. aureus ATCC 33591; format: cell-based; settings: CAMH broth + 2% NaCl, 24 h, 37 °C

Sequence of EcFtsZ-bound BoGTPγS (GTP binding pocket) (P0A9A6 whole entry): as above

## Nc1nc2c(ncn2[C@@H]2O[C@H](COP(=O)(O)OP(=O)(O)OP(=O)(O)O)[C@@H](O)[C@H]2O)c(=O)[nH]1 [GTP, reference compound]
[1]
  effect on anisotropy of FtsZ-bound BoGTPγS: marked, concentration-dependent decrease
[2]
  effect on anisotropy of FtsZ-bound BoGTPγS: marked, concentration-dependent decrease
[3]
  effect on anisotropy of FtsZ-bound BoGTPγS: marked, concentration-dependent decrease

## NC(=O)c1c(F)ccc(OCc2nc3cc(Cl)cnc3s2)c1F [PC190723]
EcFtsZ [4]
  impact on EcFtsZ polymerization: does not affect the polymerization

## CC1(C)S[C@@H]2[C@H](NC(=O)[C@H](N)c3ccccc3)C(=O)N2[C@H]1C(=O)[O-].[Na+] [ampicillin, reference compound]
EcFtsZ [5]; 40 μg/mL compound or comparator drug
  extent of stimulation of FtsZ polymerization (A340): negligible impact

## CCC[C@@H]1C[C@@H](C(=O)N[C@@H]([C@H]2O[C@H](SC)[C@H](O)[C@@H](O)[C@H]2O)[C@H](C)Cl)N(C)C1.Cl [clindamycin, reference compound]
SaFtsZ [6]; SaFtsZ
  extent of stimulation of FtsZ polymerization (A340): negligible impact

## CC(C)(C)c1ccc(-c2cccc(CNC(=N)N)c2)cc1 [compound 13, 1-((4′-(tert-Butyl)-[1,1′-biphenyl]-3-yl)methyl)guanidine]
I228R mutant SaFtsZ [7]
  affinity for I228R mutant lower than for wild-type SaFtsZ: approximately 10 fold
S. aureus 8325-4 (MSSA) [8]
  change of MIC over repeated incubation cycles: did not change to any significant degree
I228R mutant SaFtsZ [9]; 10 μg/mL
  impact on SaFtsZ polymerization (A340): essentially no effect
I228R mutant SaFtsZ [9]; 20 μg/mL
  magnitude of stimulation of SaFtsZ polymerization (A340): markedly lower than that observed for wild-type SaFtsZ
[1]
  effect on anisotropy of FtsZ-bound BoGTPγS: does not significantly alter the anisotropy
S. aureus [10]
  agent-containing plates on which colonies were observed: none
E. coli N43 (acrA1)
  AcrAB efflux pump substrate (inferred from MIC N43 vs W4573): substrate for the AcrAB efflux transporter
EcFtsZ [5]; compound 0 to 40 μg/mL, 10 μM protein, 1 mM GTP, 25 °C
  impact on FtsZ polymerization dynamics (A340): increases both the kinetics and extent
E185A mutant SaFtsZ [11]; 10 μg/mL
  impact on SaFtsZ polymerization (A340): essentially no effect
E185A mutant SaFtsZ [11]; 20 μg/mL
  magnitude of stimulation of SaFtsZ polymerization (A340): markedly lower than that observed for wild-type SaFtsZ
[2]
  effect on anisotropy of FtsZ-bound BoGTPγS: does not significantly alter the anisotropy
[12]; ratio of Kd values
  affinity for EfFtsZ lower than affinity for SaFtsZ and EcFtsZ: approximately 6 fold
[3]
  effect on anisotropy of FtsZ-bound BoGTPγS: does not significantly alter the anisotropy
S. aureus 8325-4 (MSSA) [13]; within 2 h
  reduction of bacterial number (CFUs): three logs
S. aureus 8325-4 (MSSA) [13]; within 6 h
  reduction of bacterial number (CFUs): four logs
S. aureus 8325-4 (MSSA) [13]; both agents at 8 × MIC
  rate of kill relative to vancomycin: approximately 100 times
E185A mutant SaFtsZ [14]
  affinity for E185A mutant lower than for wild-type SaFtsZ: approximately 10 fold
EcFtsZ [15]
  FtsZ polymer assembly and bundling by EM: promoting only the assembly, and not the bundling, of EcFtsZ polymers
G196A mutant SaFtsZ
  effect of G196A mutation on stimulation of SaFtsZ polymerization by compound: negligible effect
SaFtsZ [6]; SaFtsZ, compound 0 to 40 μg/mL, 10 μM protein, 1 mM GTP, 25 °C
  impact on FtsZ polymerization dynamics (A340): increases both the kinetics and extent
SaFtsZ [6]; wild-type SaFtsZ, 10 μg/mL
  impact on SaFtsZ polymerization (A340): stimulatory impact
[16]; 40 μg/mL
  impact on tubulin polymerization (A340): negligible impact
EfFtsZ
  impact on FtsZ polymerization dynamics (A340): increases both the kinetics and extent
SaFtsZ [17]
  FtsZ polymer assembly and bundling by EM: promotes both the assembly and bundling of SaFtsZ polymers

## CC(C)(C)c1ccc(-c2ccnc(CNC(=N)N)c2)cc1 [compound 14, 1-((4-(4-(tert-Butyl)phenyl)pyridin-2-yl)methyl)guanidine]
E. coli N43 (acrA1)
  AcrAB efflux pump substrate (inferred from MIC N43 vs W4573): substrates of the AcrAB efflux pump
[18]
  binding to FtsZ (qualitative; Kd not quantifiable): weak nature of the binding interactions
[12]
  binding to FtsZ (qualitative; Kd not quantifiable): weak nature of the binding interactions
E. coli FtsZ (EcFtsZ)
  binding to FtsZ (qualitative; Kd not quantifiable): weak nature of the binding interactions

## CC(C)(C)c1ccc(-c2cc(CNC(=N)N)ncn2)cc1 [compound 15, 1-((6-(4-(tert-Butyl)phenyl)pyrimidin-4-yl)methyl)guanidine]
E. coli N43 (acrA1)
  AcrAB efflux pump substrate (inferred from MIC N43 vs W4573): substrates of the AcrAB efflux pump
[18]
  binding to FtsZ (qualitative; Kd not quantifiable): weak nature of the binding interactions
[12]
  binding to FtsZ (qualitative; Kd not quantifiable): weak nature of the binding interactions
E. coli FtsZ (EcFtsZ)
  binding to FtsZ (qualitative; Kd not quantifiable): weak nature of the binding interactions

## COC(=O)Nc1nc2cc(C(=O)c3cccs3)ccc2[nH]1 [nocodazole]
[16]; 10 μg/mL
  impact on tubulin polymerization (A340): expected inhibitory impact

## CC(=O)O[C@H]1C(=O)[C@@]2(C)[C@H]([C@H](OC(=O)c3ccccc3)[C@]3(O)C[C@H](OC(=O)[C@H](O)[C@@H](NC(=O)c4ccccc4)c4ccccc4)C(C)=C1C3(C)C)[C@]1(OC(C)=O)CO[C@@H]1C[C@@H]2O [paclitaxel]
[16]; 25 μg/mL
  impact on tubulin polymerization (A340): expected stimulatory impact

## CO[C@H]1/C=C/O[C@@]2(C)Oc3c(C)c(O)c4c(O)c(c(/C=N/N5CCN(C)CC5)c(O)c4c3C2=O)NC(=O)/C(C)=C\C=C\[C@H](C)[C@H](O)[C@@H](C)[C@@H](O)[C@@H](C)[C@H](OC(C)=O)[C@@H]1C [rifampicin, reference compound]
S. aureus [10]
  agent-containing plates on which colonies were observed: 100%
S. aureus [19]
  rate of induced spontaneous mutants in S. aureus: 10^−6 to 10^−8

## oxacillin
[20]
  MIC: 64.0 µg/mL
S. aureus Mu3 (MRSA)
  MIC: >64.0 µg/mL
S. aureus 8325-4 (MSSA) [21]
  MIC: 0.063 µg/mL
[22]
  MIC: 8.0 µg/mL
SaFtsZ [6]; SaFtsZ
  extent of stimulation of FtsZ polymerization (A340): negligible impact
[23]
  MIC: >64.0 µg/mL
